Experimental findings from ChEMBL document CHEMBL1121664, “(Acylaryloxy)acetic acid diuretics. 4. Indeno[5,4-b]furan-2-carboxylic acids” (1981) are described below.

Experiment [1] has as its system Pan troglodytes. The experiment in a line: Compound was tested for the oral natriuretic activity in chimpanzee at the dose 5 mg/kg expressed as excretion rate in microequiv of Na+/min. The experiment is classed as functional. The procedure, abridged: (§1)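 GFR measured by iv pyrogen-free inulin. Inulin and urate clearances and Na+, K+, Cl- excretion rates measured by Auto Analyzer. Control values averaged over three 20-min periods. Compound given orally as aqueous solution via nasal catheter. Response is the mean of eight 15–20 min periods minus control, from single experiments.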

Experiment [2] relates to Rattus norvegicus. The experiment in a line: Compound was tested for the oral natriuretic activity in female rats at the dose 27 mg/kg; mequiv of Na+ x 100 / cage. The experiment is classed as functional. Put shortly:
(§2)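 Female Charles River rats (150–170 g) were kept overnight on a sugar diet with water ad libitum. Compound was dosed po in a final vehicle of 4% DMF in water with Tween 80, alongside concurrent vehicle placebo. Rats were housed three per metabolism cage and urine was collected over 0–5 h. Na+ is reported as mequiv ×100 per cage, as the geometric mean of three cages per dose.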

In experiment [3] the test system is Rattus norvegicus. Put plainly: Compound was tested for the oral natriuretic activity in female rats at the dose 3 mg/kg; mequiv of Na+ x 100 / cage. In kind it is functional. Put shortly:
as §2

Experiment [4] deals with Rattus norvegicus. Put plainly: Compound was tested for the oral natriuretic activity in female rats at the dose 9 mg/kg; mequiv of Na+ x 100 / cage. The experiment is classed as functional. Put shortly:
as §2

For experiment [5], the system named is Rattus norvegicus. The experiment in a line: Compound was tested for the oral natriuretic activity in female rats at the dose 81 mg/kg; mequiv of Na+ x 100 / cage. The experiment is classed as functional. Put shortly:
as §2

Experiment [6] can be described thus: Compound was tested for the ratio of clearance of urate to clearance of inulin levels at 5 mg/kg in Chimpanzee. In kind it is functional. The procedure, abridged: as §1
Experiment [7] deals with Pan troglodytes. Put plainly: Compound was tested for the oral diuretic activity in chimpanzee at the dose 5 mg/kg expressed as excretion rate in microequiv of K+/min. In kind it is functional, Urine. Put shortly: as §1
Experiment [8] deals with Pan troglodytes. The experiment in a line: Compound was tested for the oral diuretic activity in chimpanzee at the dose 5 mg/kg expressed as excretion rate in microequiv of Cl-/min. In kind it is functional, Urine. The procedure, abridged:
as §1

Experiment [9] deals with Pan troglodytes. The experiment in a line: Compound was tested for the oral natriuretic activity in chimpanzee at 5 mg/kg by observing the excretion rates of sodium; µequiv of Na+/min.
Experiment [10] deals with Pan troglodytes. Put plainly: Compound was tested for the oral natriuretic activity in chimpanzee at the dose 0.1 mg/kg expressed as excretion rate in microequiv of Na+/min. In kind it is functional. The procedure, abridged: as §1
Experiment [11] deals with Pan troglodytes. The experiment in a line: Compound was tested for the oral diuretic activity in chimpanzee at the dose 0.1 mg/kg expressed as excretion rate in microequiv of K+/min. In kind it is functional, Urine. Put shortly:
as §1

Experiment [12] deals with Pan troglodytes. Put plainly: Compound was tested for the oral diuretic activity in chimpanzee at the dose 0.1 mg/kg expressed as excretion rate in microequiv of Cl-/min. The experiment is classed as functional, Urine. The procedure, abridged:
as §1

For the compound `CCC1C(=O)c2c(Cl)c(Cl)c3c(c2C1c1ccccc1)CC(C(=O)O)O3` (centres undefined), the Excretion rate in the experiment on Pan troglodytes [1] worked out at 820; in the experiment with Rattus norvegicus [2], 82; in the experiment with Rattus norvegicus [3] it was 94; in the experiment on Rattus norvegicus [4] it was 109; with Rattus norvegicus [5], 87. Besides, in experiment [6], the Ratio was 0.16.

For `CCCN(CCC)S(=O)(=O)c1ccc(C(=O)O)cc1` [PROBENECID], the Ratio in experiment [6] was determined as 0.05.

On to `CC1(c2ccccc2)Cc2cc(OCC(=O)O)c(Cl)c(Cl)c2C1=O` (centres undefined) [INDACRINONE], for which the Excretion rate was determined as 409 in the experiment on Pan troglodytes [1]; 108 in the experiment on Pan troglodytes [7]; 539 with Pan troglodytes [8]; 129 in the experiment on Rattus norvegicus [2]; 86 in the experiment with Rattus norvegicus [3]; 97 in the experiment on Rattus norvegicus [4]. For the same compound, the Excretion rate with Rattus norvegicus [5] was 189. Also, the Ratio in experiment [6] is 0.38.

`NS(=O)(=O)c1cc(C(=O)O)c(NCc2ccco2)cc1Cl` [FUROSEMIDE]: the Excretion rate amounted to 125 in the experiment on Rattus norvegicus [2], 7 in the experiment on Rattus norvegicus [4], 244 in the experiment with Rattus norvegicus [5] and 1040 µequiv/min in the experiment on Pan troglodytes [9]. Besides, in experiment [6], the Ratio is on record as -0.02.

On to `CC1(C2CCCC2)Cc2cc(OCC(=O)O)c(Cl)c(Cl)c2C1=O` (centres undefined), for which the values for the Excretion rate in the experiment with Pan troglodytes [1], in the experiment on Pan troglodytes [7] and with Pan troglodytes [8] were 425, 64 and 367, respectively. The Ratio in experiment [6] turned out to be 0.2.

As for `NS(=O)(=O)c1cc2c(cc1Cl)NCNS2(=O)=O` [HYDROCHLOROTHIAZIDE], the Excretion rate in the experiment with Pan troglodytes [1] is given as 144; with Pan troglodytes [7], 73; in the experiment on Pan troglodytes [8], 198; in the experiment with Rattus norvegicus [4] it was 112.

Regarding `CCCC1Cc2c(c(C)c(C)c3oc(C(=O)O)cc23)C1=O` (centres undefined), the Excretion rate was 0 with Pan troglodytes [1]; 32 in the experiment with Rattus norvegicus [2]; 15 in the experiment with Rattus norvegicus [3]; 16 in the experiment with Rattus norvegicus [4]; 28 in the experiment on Rattus norvegicus [5]. The Ratio in experiment [6] came out at 0.01.

On to `CC1(C2CCCC2)Cc2c3c(c(Cl)c(Cl)c2C1=O)O[C@@H](C(=O)O)C3` (some centres undefined), for which the Excretion rate is on record as 437 in the experiment with Pan troglodytes [1]; 63 in the experiment on Pan troglodytes [7]; 614 with Pan troglodytes [8]; 279 in the experiment with Rattus norvegicus [2]; 127 in the experiment on Rattus norvegicus [3]; 223 with Rattus norvegicus [4]. The Excretion rate in the experiment on Rattus norvegicus [5] is 340. Besides, in experiment [6], the Ratio is reported as -0.04.

For the compound `CC1(c2ccccc2)Cc2c3c(c(Cl)c(Cl)c2C1=O)O[C@H](C(=O)O)C3` (some centres undefined), the Excretion rate with Pan troglodytes [10] stood at 1305; with Pan troglodytes [11], 88; with Rattus norvegicus [2], 281; in the experiment with Rattus norvegicus [3], 189; in the experiment on Rattus norvegicus [4] it was 267; in the experiment on Rattus norvegicus [5], 388. Moreover, the Excretion rate in the experiment with Pan troglodytes [12] is 1532. For the same compound, in experiment [6], the Ratio was determined as 0.09.

Turning to `O=C(O)[C@H]1Cc2c3c(c(Cl)c(Cl)c2O1)C(=O)C1(CCCC1)C3` (stereo in doubt; 4d), the Excretion rate in the experiment on Pan troglodytes [1] (5 mg/kg) is recorded as 1500; in the experiment with Pan troglodytes [7], 274; in the experiment with Pan troglodytes [8], 1990; in the experiment with Rattus norvegicus [2] it was 349; in the experiment on Rattus norvegicus [3] (3 mg/kg) it was 224; in the experiment with Rattus norvegicus [4] (9 mg/kg), 323. Also, in the experiment on Rattus norvegicus [5], the Excretion rate was found to be 432. The Ratio in [6] (5 mg/kg) is listed as 0.

For `CCCC1Cc2c3c(c(C)c(C)c2C1=O)OC(C(=O)O)C3` (centres undefined), the Excretion rate in the experiment with Pan troglodytes [1] was 252. In addition, the Ratio in [6] is 0.01.

For the compound `O=C(O)COc1cc2c(c(Cl)c1Cl)C(=O)C1(CCCC1)C2`, the Excretion rate in the experiment with Pan troglodytes [1] was found to be 321; with Pan troglodytes [7] it was 42; in the experiment on Pan troglodytes [8], 399. The Ratio in experiment [6] was 0.14.
